Activity calls are given as the source filed them. The calls are words filed in the database; no cut-off is given here.
Tests used:
[1] = tested on: Mus musculus; test: Antihyperalgesic activity in Swiss mouse assessed as inhibition of formalin-induced nociception at 100 umol/kg, po administered 40 mins before formalin challenge measured after 15 to 30 mins; type: functional, organism-based
Outline: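 Swiss mice given 100 µmol/kg p.o. (vehicle arabic gum) 40 min before 20 µL of 2% formalin in 0.9% saline s.c. into the right hind paw. Licking/biting time recorded 0–5 min (neurogenic phase) and 15–30 min (inflammatory phase). n = 6. Mean ± S.E.M. ANOVA with Dunnett test vs control.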

[2] = tested on: Mus musculus; test: Analgesic activity in Swiss mouse at 100 umol/kg, po after 90 mins by hot plate test; type: functional
Outline: (§1)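 Swiss mice (20–30 g) given 100 µmol/kg orally and placed on a hot plate at 55 ± 1 °C. Latency to fore- or hind-paw licking or jumping recorded 30, 60, 90 and 120 min after dosing. Baseline is the mean reaction time at 30 and 60 min before dosing. n = 6–8. ANOVA with Dunnett test vs control.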

[3] = tested on: Mus musculus; test: Analgesic activity in Swiss mouse at 100 umol/kg, po after 60 mins by hot plate test; type: functional; outline: as §1
[4] = tested on: Mus musculus; test: Analgesic activity in Swiss mouse at 100 umol/kg, po after 120 mins by hot plate test; type: functional; outline: as §1
[5] = tested on: Mus musculus; test: Analgesic activity in Swiss mouse assessed as inhibition of acetic acid-induced abdominal writhings at 100 umol/kg, po administered 60 mins before acetic acid challenge relative to control; design: scale not given: the % may be the effect or the level left
[6] = tested on: Mus musculus; test: Antihyperalgesic activity in Swiss mouse assessed as inhibition of formalin-induced nociception at 100 umol/kg, po administered 40 mins before formalin challenge measured after 0 to 5 mins; type: functional, organism-based
[7] = tested on: Mus musculus; test: Analgesic activity in Swiss mouse at 100 umol/kg, po after 30 mins by hot plate test; type: functional; outline: as §1
[8] = tested on: Mus musculus; test: Hypothermic activity in Swiss mouse assessed as decrease in rectal body temperature at 100 umol/kg, po after 1 hr at room temperature; type: organism-based; conditions: in vivo
Outline: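 Swiss mice with normal rectal temperature (37.0–38.0 °C) were acclimatized 1 h at 25 °C room temperature, and baseline rectal temperature was taken. Animals were then dosed orally at 100 µmol/kg, and rectal temperature was re-measured 1 h later; change from baseline reported, n = 8, mean ± S.E.M., Dunnett versus control.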

[9] = tested on: Mus musculus; test: Hepatotoxicity in Swiss mouse assessed as changes in morphology of liver parenchyma at 100 umol/kg, po for five days after 24 hrs of last dose; type: toxicity, organism-based; conditions: in vivo
Outline: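 Swiss mice given 100 µmol/kg p.o. daily for 5 days; controls received vehicle. After blood collection 24 h post last dose, animals were killed with CO₂; ten liver samples per animal (two each from left, right, left middle, right middle and caudate lobes) fixed in 10% neutral buffered formalin, H&E stained, examined at 100× and 400× for necrosis or degeneration.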

[10] = tested on: Mus musculus; test: Analgesic activity in po dosed Swiss mouse assessed as inhibition of acetic acid-induced abdominal writhings administered 60 mins before acetic acid challenge measured for 25 mins; type: functional; conditions: Abdomen
Outline: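 Swiss mice (20–30 g). Oral dosing before i.p. 0.6% (v/v) acetic acid, 0.1 mL/10 g. Writhes (abdominal contraction, pelvic rotation, hind-limb extension) counted for 20 min starting 5 min after injection. Result expressed as % inhibition vs vehicle controls. Screening at 100 µmol/kg p.o.; dose-response at 100, 30, 10 and 3 µmol/kg with ID50 by linear regression. n = 8.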

[11] = tested on: Mus musculus; test: Hepatotoxicity in Swiss mouse assessed as increase in serum gamma-glutamyl transferase at 100 umol/kg, po for five days after 24 hrs of last dose; type: toxicity, organism-based; conditions: in vivo
Outline: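 Swiss mice received 100 µmol/kg p.o. daily for five days (n = 6; vehicle n = 5). 24 h after the last dose, blood was drawn under ethyl ether anaesthesia, and serum was separated at 3000 × g for 15 min and kept at 4 °C. gGT was assayed by a kinetic kit method, in U/L. ANOVA with Dunnett test.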

[12] = tested on: Mus musculus; test: Analgesic activity in Swiss mouse at 15 umol/kg, ip after 60 mins by hot plate test; type: functional
Outline: (§2)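 Hot-plate reference arm in Swiss mice: morphine 15 µmol/kg i.p. Animals placed on a plate at 55 ± 1 °C. Paw-licking or jumping latency read 30, 60, 90 and 120 min after treatment. Baseline is the mean of readings at 30 and 60 min before treatment. n = 8.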

[13] = tested on: Mus musculus; test: Analgesic activity in Swiss mouse at 15 umol/kg, ip after 90 mins by hot plate test; type: functional; outline: as §2
[14] = tested on: Mus musculus; test: Analgesic activity in Swiss mouse at 15 umol/kg, ip after 120 mins by hot plate test; type: functional; outline: as §2
[15] = tested on: Mus musculus; test: Analgesic activity in Swiss mouse at 15 umol/kg, ip after 30 mins by hot plate test; type: functional; outline: as §2

Compound	Activity [1]	Activity [2] [%]	Activity [3] [%]	Activity [4] [%]	Activity [5] [%]	Activity [6]	Activity [7] [%]	Activity [8] [°C]	Activity [9]	Activity [10]	Activity [11]	Activity [12] [%]	Activity [13] [%]	Activity [14] [%]	Activity [15] [%]
CC(=O)Nc1ccc(S(=O)(=O)N2CCSCC2)cc1	inactive	48.3	28.6	65.1	44	inactive	25	-0.7	–	–	–	–	–	–	–
CC(=O)Nc1ccc(S(=O)(=O)N2CCN(C)CC2)cc1	inactive	19.6	47.9	21.3	75	inactive	57.5	-1.8	Non-toxic	Dose-dependent effect	Non-toxic	–	–	–	–
CCN(CC)S(=O)(=O)c1ccc(NC(C)=O)cc1	Active	0	0	0	45.8	–	2.4	-1.8	–	–	–	–	–	–	–
CC(=O)Nc1ccc(O)cc1 [ACETAMINOPHEN]	inactive	54.6	60.6	54.6	34	–	51.8	-1.1	Toxic	–	–	–	–	–	–
CC(=O)Nc1ccc(S(=O)(=O)N2CCCCC2)cc1	Active	18.2	14.3	30.7	29.6	–	26.5	-0.8	–	–	–	–	–	–	–
CC(=O)Nc1ccc(S(=O)(=O)N2CCOCC2)cc1	inactive	20.7	23.3	8	43.2	–	22	-1.4	–	–	–	–	–	–	–
CC(=O)Nc1ccc(S(=O)(=O)N2CCNCC2)cc1	inactive	37.1	7.2	0	61.1	–	23.5	0.2	–	–	–	–	–	–	–
CCNS(=O)(=O)c1ccc(NC(C)=O)cc1	inactive	32.8	6	24.2	48.6	inactive	23	0.2	–	–	–	–	–	–	–
CN1CC[C@]23c4c5ccc(O)c4O[C@H]2[C@@H](O)C=C[C@H]3[C@H]1C5 [MORPHINE]	–	–	–	–	–	–	–	–	–	–	–	74.7	57.8	32.1	78.9

— ChEMBL document CHEMBL1153756, “Synthesis and pharmacological evaluation of N-phenyl-acetamide sulfonamides designed as novel non-hepatotoxic analgesic candidates” (Eur J Med Chem, 2009)
